pKi: −log10 of the molar value. The source made the active and inactive calls. No cut-off for these calls is given here.
Assays:
[1] = tested on: Rattus norvegicus; experiment: Neurotoxicity in Sprague-Dawley albino rat assessed as minimal motor impairment at 30 mg/kg, po after 4 hrs by rotorod test; type: toxicity, organism-based; set-up: dose 30 mg/kg, route oral; conditions: in vivo
Summary of the method: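 Male Sprague-Dawley albino rats (100–150 g), groups of 4, dosed orally with a suspension in 0.5% methylcellulose/water. Neurotoxicity was scored as minimal motor impairment on the rotorod at 0.25, 0.5, 1 and 4 h. Results are reported as animals showing toxicity per animals tested.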

[2] = tested on: Rattus norvegicus; experiment: Anticonvulsant activity in Sprague-Dawley albino rat assessed as protection against subcutaneous pentylenetetrazole-induced seizures at 50 mg/kg, po after 2 hrs; type: functional, organism-based; set-up: dose 50 mg/kg
Summary of the method: (§1)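 Male Sprague-Dawley albino rats (100–150 g), groups of 4. Oral suspension in 0.5% methylcellulose/water. Protection assessed by maximal electroshock or subcutaneous pentylenetetrazole; motor impairment by rotorod. Time points 0.25–4 h. Value is protected (or toxic)/tested animals.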

[3] = tested on: Mus musculus; experiment: Anticonvulsant activity in F1 albino mouse assessed as protection against subcutaneous pentylenetetrazole-induced seizures at 100 mg/kg, ip after 1 hr; type: functional, organism-based; set-up: dose 100 mg/kg
Summary of the method: (§2)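 Male albino F-1 mice (18–25 g), groups of 1–5 (rotorod 2–8). Compound given ip as a suspension in 0.5% methylcellulose at 30, 100 and 300 mg/kg. Seizures by maximal electroshock or subcutaneous pentylenetetrazole; neurotoxicity by rotorod. Read at 0.5 and 4 h, with some at 0.25, 1 and 2 h. Value is the minimum active dose, with protected (or toxic)/tested animals.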

[4] = tested on: Rattus norvegicus; experiment: Toxicity in Sprague-Dawley albino rat assessed as mortality following continuous seizures at 50 mg/kg, po after 0.25 hrs; type: organism-based; set-up: dose 50 mg/kg, route oral; conditions: in vivo
Summary of the method: (§3)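 Male Sprague-Dawley albino rats (100–150 g), in groups of 4, were given an oral suspension in 0.5% methylcellulose/water. The event recorded was death following continuous seizures, given as animals affected per animals tested.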

[5] = tested on: Rattus norvegicus; experiment: Neurotoxicity in Sprague-Dawley albino rat assessed as minimal motor impairment at 30 mg/kg, po after 0.25 hrs by rotorod test; type: toxicity, organism-based; set-up: dose 30 mg/kg, route oral; conditions: in vivo; summary of the method: as §1
[6] = tested on: Mus musculus; experiment: Anticonvulsant activity in F1 albino mouse assessed as protection against maximal electroshock-induced seizures at 300 mg/kg, ip after 0.25 hrs; type: functional, organism-based; set-up: dose 300 mg/kg; summary of the method: as §2
[7] = target: T1, Adenosine receptor A1 (Rattus norvegicus, UniProt P25099); experiment: Displacement of [3H]CCPA from adenosine A1 receptor in rat brain cortical membrane; type: cell membranes
T1 sequence (P25099 whole entry): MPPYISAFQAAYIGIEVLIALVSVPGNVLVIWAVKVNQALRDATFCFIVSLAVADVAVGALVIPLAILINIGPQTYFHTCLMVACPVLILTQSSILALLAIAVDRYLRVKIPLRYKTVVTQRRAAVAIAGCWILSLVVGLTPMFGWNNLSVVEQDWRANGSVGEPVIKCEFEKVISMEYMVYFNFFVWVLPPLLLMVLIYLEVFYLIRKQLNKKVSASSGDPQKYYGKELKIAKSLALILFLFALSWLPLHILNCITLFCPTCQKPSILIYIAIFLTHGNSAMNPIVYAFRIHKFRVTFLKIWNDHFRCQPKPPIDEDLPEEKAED

[8] = tested on: Mus musculus; experiment: Anticonvulsant activity in F1 albino mouse assessed as protection against maximal electroshock-induced seizures at 300 mg/kg, ip after 1 hr; type: functional, organism-based; set-up: dose 300 mg/kg; summary of the method: as §2
[9] = tested on: Rattus norvegicus; experiment: Anticonvulsant activity in Sprague-Dawley albino rat assessed as protection against subcutaneous pentylenetetrazole-induced seizures at 50 mg/kg, po after 0.25 hrs; type: functional, organism-based; set-up: dose 50 mg/kg; summary of the method: as §1
[10] = tested on: Rattus norvegicus; experiment: Anticonvulsant activity in Sprague-Dawley albino rat assessed as protection against maximal electroshock-induced seizures at 30 mg/kg, po after 4 hrs; type: functional, organism-based; set-up: dose 30 mg/kg; summary of the method: as §1
[11] = organism: Rattus norvegicus; experiment: Selectivity ratio of Ki for adenosine A1 receptor in rat brain cortical membrane to Ki for adenosine A2A receptor in rat brain striatal membrane; type: cell membranes
Summary of the method: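 Ki ratios from radioligand competition binding. Rat A1 used brain cortical membranes and rat A2A used brain striatal membranes. Human A1 and A2A used membranes of CHO cells expressing the receptors. A1 radioligand [³H]CCPA; A2A radioligand [³H]MSX-2. Potent compounds were tested at 6–7 concentrations spanning 3 orders of magnitude.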

[12] = tested on: Rattus norvegicus; experiment: Anticonvulsant activity in Sprague-Dawley albino rat assessed as protection against maximal electroshock-induced seizures at 30 mg/kg, po after 0.5 hrs; type: functional, organism-based; set-up: dose 30 mg/kg; summary of the method: as §1
[13] = tested on: Mus musculus; experiment: Anticonvulsant activity in F1 albino mouse assessed as protection against subcutaneous pentylenetetrazole-induced seizures at 100 mg/kg, ip after 0.25 hrs; type: functional, organism-based; set-up: dose 100 mg/kg; summary of the method: as §2
[14] = tested on: Mus musculus; experiment: Anticonvulsant activity in F1 albino mouse assessed as protection against subcutaneous pentylenetetrazole-induced seizures at 300 mg/kg, ip after 0.5 hrs; type: functional, organism-based; set-up: dose 300 mg/kg; summary of the method: as §2
[15] = tested on: Mus musculus; experiment: Neurotoxicity in F1 albino mouse assessed as minimal motor impairment at 300 mg/kg, ip after 0.25 hrs by rotorod test; type: toxicity, organism-based; set-up: dose 300 mg/kg, route intraperitoneal; conditions: in vivo; summary of the method: as §2
[16] = tested on: Rattus norvegicus; experiment: Toxicity in Sprague-Dawley albino rat assessed as mortality following continuous seizures at 50 mg/kg, po after 4 hrs; type: organism-based; set-up: dose 50 mg/kg, route oral; conditions: in vivo; summary of the method: as §3
[17] = tested on: Rattus norvegicus; experiment: Anticonvulsant activity in Sprague-Dawley albino rat assessed as protection against maximal electroshock-induced seizures at 30 mg/kg, po after 1 hr; type: functional, organism-based; set-up: dose 30 mg/kg; summary of the method: as §1
[18] = tested on: Rattus norvegicus; experiment: Anticonvulsant activity in Sprague-Dawley albino rat assessed as protection against maximal electroshock-induced seizures at 30 mg/kg, po after 2 hrs; type: functional, organism-based; set-up: dose 30 mg/kg; summary of the method: as §1
[19] = target: Adenosine receptor A2a (Rattus norvegicus, UniProt P30543); experiment: Displacement of [3H]MSX-2 from adenosine A2A receptor in rat brain striatal membrane; type: cell membranes
Sequence of Adenosine receptor A2a (P30543 whole entry): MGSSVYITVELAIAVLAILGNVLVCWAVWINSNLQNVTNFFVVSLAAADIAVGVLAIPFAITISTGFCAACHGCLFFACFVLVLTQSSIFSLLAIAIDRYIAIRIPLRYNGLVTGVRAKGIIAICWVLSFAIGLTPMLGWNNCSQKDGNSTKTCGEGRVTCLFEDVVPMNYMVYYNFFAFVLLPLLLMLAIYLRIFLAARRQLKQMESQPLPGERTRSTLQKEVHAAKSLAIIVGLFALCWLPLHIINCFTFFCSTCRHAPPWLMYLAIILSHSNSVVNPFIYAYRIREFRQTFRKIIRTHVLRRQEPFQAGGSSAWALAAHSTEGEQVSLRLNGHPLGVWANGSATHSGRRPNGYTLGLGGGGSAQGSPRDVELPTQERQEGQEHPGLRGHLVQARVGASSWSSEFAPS

[20] = tested on: Mus musculus; experiment: Anticonvulsant activity in F1 albino mouse assessed as protection against subcutaneous pentylenetetrazole-induced seizures at 300 mg/kg, ip after 4 hrs; type: functional, organism-based; set-up: dose 300 mg/kg; summary of the method: as §2
[21] = tested on: Mus musculus; experiment: Neurotoxicity in F1 albino mouse assessed as minimal motor impairment at 300 mg/kg, ip after 4 hrs by rotorod test; type: toxicity, organism-based; set-up: dose 300 mg/kg, route intraperitoneal; conditions: in vivo; summary of the method: as §2
[22] = tested on: Mus musculus; experiment: Anticonvulsant activity in F1 albino mouse assessed as protection against maximal electroshock-induced seizures at 300 mg/kg, ip after 0.5 hrs; type: functional, organism-based; set-up: dose 300 mg/kg; summary of the method: as §2
[23] = tested on: Mus musculus; experiment: Neurotoxicity in F1 albino mouse assessed as minimal motor impairment at 300 mg/kg, ip after 1 hr by rotorod test; type: toxicity, organism-based; set-up: dose 300 mg/kg, route intraperitoneal; conditions: in vivo; summary of the method: as §2
[24] = tested on: Rattus norvegicus; experiment: Neurotoxicity in Sprague-Dawley albino rat assessed as minimal motor impairment at 30 mg/kg, po after 0.5 hrs by rotorod test; type: toxicity, organism-based; set-up: dose 30 mg/kg, route oral; conditions: in vivo; summary of the method: as §1
[25] = tested on: Mus musculus; experiment: Anticonvulsant activity in F1 albino mouse assessed as protection against maximal electroshock-induced seizures at 300 mg/kg, ip after 4 hrs; type: functional, organism-based; set-up: dose 300 mg/kg; summary of the method: as §2
[26] = tested on: Rattus norvegicus; experiment: Neurotoxicity in Sprague-Dawley albino rat assessed as minimal motor impairment at 30 mg/kg, po after 1 hr by rotorod test; type: toxicity, organism-based; set-up: dose 30 mg/kg, route oral; conditions: in vivo; summary of the method: as §1
[27] = tested on: Rattus norvegicus; experiment: Toxicity in Sprague-Dawley albino rat assessed as mortality following continuous seizures at 50 mg/kg, po after 0.5 hrs; type: organism-based; set-up: dose 50 mg/kg, route oral; conditions: in vivo; summary of the method: as §3
[28] = tested on: Rattus norvegicus; experiment: Toxicity in Sprague-Dawley albino rat assessed as mortality following continuous seizures at 50 mg/kg, po after 1 hr; type: organism-based; set-up: dose 50 mg/kg, route oral; conditions: in vivo; summary of the method: as §3
[29] = tested on: Mus musculus; experiment: Neurotoxicity in F1 albino mouse assessed as minimal motor impairment at 300 mg/kg, ip after 0.5 hrs by rotorod test; type: toxicity, organism-based; set-up: dose 300 mg/kg, route intraperitoneal; conditions: in vivo; summary of the method: as §2
[30] = tested on: Rattus norvegicus; experiment: Anticonvulsant activity in Sprague-Dawley albino rat assessed as protection against subcutaneous pentylenetetrazole-induced seizures at 50 mg/kg, po after 1 hr; type: functional, organism-based; set-up: dose 50 mg/kg; summary of the method: as §1
[31] = tested on: Rattus norvegicus; experiment: Anticonvulsant activity in Sprague-Dawley albino rat assessed as protection against subcutaneous pentylenetetrazole-induced seizures at 50 mg/kg, po after 4 hrs; type: functional, organism-based; set-up: dose 50 mg/kg; summary of the method: as §1
[32] = tested on: Rattus norvegicus; experiment: Anticonvulsant activity in po dosed Sprague-Dawley albino rat assessed as protection against subcutaneous pentylenetetrazole-induced seizures; type: functional
[33] = tested on: Mus musculus; experiment: Anticonvulsant activity in F1 albino mouse assessed as protection against subcutaneous pentylenetetrazole-induced seizures at 300 mg/kg, ip after 0.25 hrs; type: functional, organism-based; set-up: dose 300 mg/kg; summary of the method: as §2
[34] = tested on: Mus musculus; experiment: Anticonvulsant activity in F1 albino mouse assessed as protection against subcutaneous pentylenetetrazole-induced seizures at 100 mg/kg, ip after 0.5 hrs; type: functional, organism-based; set-up: dose 100 mg/kg; summary of the method: as §2
[35] = tested on: Mus musculus; experiment: Anticonvulsant activity in F1 albino mouse assessed as protection against subcutaneous pentylenetetrazole-induced seizures at 300 mg/kg, ip after 1 hr; type: functional, organism-based; set-up: dose 300 mg/kg; summary of the method: as §2
[36] = tested on: Rattus norvegicus; experiment: Anticonvulsant activity in po dosed Sprague-Dawley albino rat assessed as protection against maximal electroshock-induced seizures; type: functional
[37] = tested on: Rattus norvegicus; experiment: Toxicity in Sprague-Dawley albino rat assessed as mortality following continuous seizures at >100 mg/kg, po; type: organism-based; conditions: in vivo
[38] = tested on: Rattus norvegicus; experiment: Anticonvulsant activity in Sprague-Dawley albino rat assessed as protection against subcutaneous pentylenetetrazole-induced seizures at 50 mg/kg, po after 0.5 hrs; type: functional, organism-based; set-up: dose 50 mg/kg; summary of the method: as §1

| SMILES | Activity [1] | Activity [5] | Activity [6] | pKi [7] | Activity [8] | Activity [9] | Activity [10] | Ratio Ki [11] | Activity [12] | Activity [15] | Activity [17] | Activity [18] | pKi [19] | Activity [20] | Activity [21] | Activity [22] | Activity [23] | Activity [24] | Activity [25] | Activity [26] | also measured |
| --- | --- | --- | --- | --- | --- | --- | --- | --- | --- | --- | --- | --- | --- | --- | --- | --- | --- | --- | --- | --- | --- |
| CC1CCC(N2CCCCn3c2nc2c3c(=O)n(C)c(=O)n2C)CC1 (mixture of isomers) | Non-toxic | Non-toxic | inactive | 5.46 | inactive | inactive | inactive | 4 | inactive | Non-toxic | inactive | inactive | 6.08 | inactive | Non-toxic | inactive | Non-toxic | Non-toxic | inactive | Non-toxic | Activity [2]: inactive; Activity [3]: Active; Activity [4]: Toxic; Activity [13]: Active; Activity [14]: Active; Activity [16]: Toxic; Activity [27]: Toxic; Activity [28]: Toxic; Activity [29]: Non-toxic |
| Cn1c(=O)c2c(nc3n2CCCCN3CC2CCCCC2)n(C)c1=O | Non-toxic | Non-toxic | inactive | 5.29 | inactive | inactive | inactive | 1 | inactive | Non-toxic | inactive | inactive | 5.46 | inactive | Non-toxic | Active | Non-toxic | Non-toxic | inactive | Non-toxic | Activity [30]: inactive; Activity [31]: inactive; ED50 [32]: > 100 mg/kg; Activity [33]: inactive; Activity [34]: Active; Activity [35]: inactive; ED50 [36]: > 250 mg/kg; Activity [37]: Toxic; Activity [38]: Active; Activity [29]: Non-toxic |

Reference: ChEMBL document CHEMBL2150901, “Synthesis and biological activity of tricyclic cycloalkylimidazo-, pyrimido- and diazepinopurinediones” (Eur J Med Chem, 2011)
